Measured values published in ChEMBL document CHEMBL1125497, “Synthesis and anticonvulsant activity of enaminones” (J Med Chem, 1992).

Tests used:
[1] = Antiepileptic activity in male CF1 mice 4 hr after administration measured in subcutaneous pentylenetetrazole (scMet) test at a dose of 300 mg/kg (no. of animals treated /protected); activity value is 0/1; format: functional, Mus musculus
[2] = Antiepileptic activity in male CF1 mice 30 min after administration measured in neurological toxicity (Tox) test at a dose of 300 mg/kg (no. of animals treated /protected); activity value is 1/4; format: functional, Mus musculus
[3] = Time of peak neurotoxic effect in CF1 MICE after ip administration.; format: ADME, organism-based; conditions: mouse, in vivo
Summary of the method: (§1)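 Male CF1 mice (ca. 24–34 g), compound ip in 0.5% methylcellulose suspension; neurological deficit assessed by rotorod test, time (h) of peak neurotoxic effect recorded for TD50 determination.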

[4] = Antiepileptic activity in male CF1 mice 30 min after administration measured in subcutaneous pentylenetetrazole (scMet) test at a dose of 100 mg/kg (no. of animals treated /protected) activity value is 0/1; format: functional, Mus musculus
[5] = Antiepileptic activity in male CF1 mice 4 hr after administration measured in neurological toxicity (Tox) test at a dose of 100 mg/kg (no. of animals treated /protected); activity value is 0/4; format: functional, Mus musculus
[6] = Time of peak anticonvulsant effect in CF1 MICE after po administration.; format: functional, Mus musculus
Summary of the method: (§2)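 Male CF1 mice (ca. 24–34 g), compound in 0.5% methylcellulose suspension given ip or po; time (h) at which MES protection (against tonic hind limb extension) peaked was recorded and used for ED50 determination.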

[7] = Antiepileptic activity in male CF1 mice 30 min after administration measured in maximum electroshock seizure(MES) test at a dose of 100 mg/kg (no. of animals treated /protected); activity value is 1/3; format: functional, Mus musculus
[8] = Antiepileptic activity in male CF1 mice 4 hr after administration measured in maximum electroshock seizure(MES) test at a dose of 100 mg/kg (no. of animals treated /protected); activity value is 0/3; format: functional, Mus musculus
[9] = Antiepileptic activity in male CF1 mice 4 hr after administration measured in subcutaneous pentylenetetrazole (scMet) test at a dose of 100 mg/kg; activity value is 0/1; format: functional, Mus musculus
[10] = Antiepileptic activity in male CF1 mice 30 min after administration measured in subcutaneous pentylenetetrazole (scMet) test at a dose of 300 mg/kg (no. of animals treated /protected); activity value is 0/1; format: functional, Mus musculus
[11] = Dose elevating electroshock induced seizure by 20% in CF1 mice after ip administration.; format: functional, Mus musculus
Summary of the method: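 In CF1 male mice (ca. 24–34 g), compound was given ip in 0.5% methylcellulose. The current giving hind limb extension in 50% of mice was found by the up-and-down method, with 15–25 mice per group and a vehicle control group run with each experimental group. At least three doses were tested. The dose raising threshold current by 20% was taken from a plot of dose against % threshold increase.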

[12] = Dose at which anticonvulsant activity was observed in mice; format: functional, Mus musculus
[13] = Protective index was measured as TD50/MES ED50 in mice on ip administration; format: ADME, organism-based; conditions: mouse, in vivo, read-out: PI
Summary of the method: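 Male CF1 mice (ca. 24–34 g), compound given ip as 0.5% methylcellulose suspension. MES ED50 = dose protecting 50% from tonic hind limb extension; TD50 = median neurotoxic dose by rotorod; both at time of peak effect, with confidence limits by Litchfield and Wilcoxon. PI = TD50/MES ED50.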

[14] = Antiepileptic activity in male CF1 mice 30 min after administration measured in maximum electroshock seizure(MES) test at a dose of 300 mg/kg (no. of animals treated /protected); activity value is 1/1; format: functional, Mus musculus
[15] = Dose showing neurotoxicity in 50% of the at the time of peak neurotoxic effect in CF1 MICE after ip administration.; format: toxicity, organism-based; conditions: CF1, mouse, in vivo
Summary of the method: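 CF1 male mice (ca. 24–34 g), dosed ip in 0.5% methylcellulose suspension. Neurotoxicity measured by the rotorod test at the time of peak neurotoxic effect. TD50 and confidence limits by the Litchfield-Wilcoxon method.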

[16] = Dose protecting 50% of the mice from tonic hind limb extension at the time of peak convulsant effect after po administration.; format: functional; conditions: Mus musculus, Hindlimb
Summary of the method: (§3)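 Phase II quantification in CF1 male mice (ca. 24–34 g), dosing ip or po in 0.5% methylcellulose suspension. ED50 is protection from tonic hind limb extension in MES. TD50 is rotorod neurotoxicity. Both were read at time of peak effect and derived by Litchfield–Wilcoxon with 95% confidence limits.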

[17] = Dose protecting 50% of the mice from tonic hind limb extension at the time of […] after ip administration.; format: functional; conditions: Mus musculus, Hindlimb; summary of the method: as §3
[18] = Antiepileptic activity in male CF1 mice 30 min after administration measured in neurological toxicity (Tox) test at a dose of 100 mg/kg (no. of animals treated /protected); activity value is 0/8; format: functional, Mus musculus
[19] = Antiepileptic activity in male CF1 mice 4 hr after administration measured in neurological toxicity (Tox) test at a dose of 300 mg/kg (no. of animals treated /protected); activity value is 0/2; format: functional, Mus musculus
[20] = Time of peak anticonvulsant effect in CF1 MICE after ip administration.; format: functional, Mus musculus; summary of the method: as §2
[21] = Antiepileptic activity in male CF1 mice 4 hr after administration measured in maximum electroshock seizure(MES) test at a dose of 300 mg/kg (no. of animals treated /protected); activity value is 1/1; format: functional, Mus musculus
Rattus norvegicus [22] = experiment: Average seizure score for the rat cornea 0.5 hr after intraperitoneal administration of 20 mg/Kg of compound; format: functional
Summary of the method: (§4)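 Sprague-Dawley rats (85–95 g initial weight) kindled by corneal stimulation (4 s, 8 mA) twice daily for 5 to 6 days, then once daily until 10 consecutive stage 5 seizures. Butacaine sulfate 1% applied to the cornea as a topical anaesthetic. After a vehicle shock and a 2-day shock-free period, drug given ip, then a single shock at the time of peak effect. Scored on the modified Racine scale (0–5).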

Rattus norvegicus [23] = experiment: Intraperitoneal dose (25 mg/Kg) reducing rat corneal kindling 0.5 hr after administration.; format: functional; summary of the method: as §4
Rattus norvegicus [24] = experiment: Intraperitoneal dose (20 mg/Kg) reducing rat corneal kindling 0.5 hr after administration.; format: functional; summary of the method: as §4
Rattus norvegicus [25] = experiment: Average seizure score for the rat cornea 0.5 hr after intraperitoneal administration of 30 mg/Kg of compound; format: functional; summary of the method: as §4
Rattus norvegicus [26] = experiment: Average seizure score for the rat cornea 0.5 hr after intraperitoneal administration of 0 mg/Kg of compound; format: functional; summary of the method: as §4
Rattus norvegicus [27] = experiment: Average seizure score for the rat cornea 0.5 hr after intraperitoneal administration of 15 mg/Kg of compound; format: functional; summary of the method: as §4
Rattus norvegicus [28] = experiment: Intraperitoneal dose (30 mg/Kg) reducing rat corneal kindling 0.5 hr after administration.; format: functional; summary of the method: as §4
Rattus norvegicus [29] = experiment: Intraperitoneal dose (15 mg/Kg) reducing rat corneal kindling 0.5 hr after administration.; format: functional; summary of the method: as §4
Rattus norvegicus [30] = experiment: Intraperitoneal dose (0 mg/Kg) reducing rat corneal kindling 0.5 hr after administration.; format: functional; summary of the method: as §4
[31] = Antiepileptic activity in male CF1 mice 30 min after administration measured in subcutaneous pentylenetetrazole (scMet) test at a dose of 100 mg/kg (no. of animals treated /protected); activity value is 0/1; format: functional, Mus musculus
[32] = Antiepileptic activity in male CF1 mice 4 hr after administration measured in maximum electroshock seizure(MES) test at a dose of 300 mg/kg (no. of animals treated /protected); activity value is 0/1; format: functional, Mus musculus
[33] = Dose producing neurotoxic effects in 50% of the CF1 mice after intraperitoneal administration.; format: functional; conditions: Mus musculus, ip; read-out: ED50 (the source's name); summary of the method: as §3
[34] = Protective index was measured as TD50/ED50; format: ADME; conditions: read-out: PI
[35] = Anticonvulsant activity administered intraperitoneally in CF1 mice is the ability to protect the mice from MES(maximal electroshock seizure).; format: functional; conditions: Mus musculus, ip
[36] = Antiepileptic activity in male CF1 mice 30 min after administration measured in neurological toxicity (Tox) test at a dose of 300 mg/kg (no. of animals treated /protected); activity value is 0/4; format: functional, Mus musculus
[37] = Antiepileptic activity in male CF1 mice 30 min after administration measured in maximum electroshock seizure(MES) test at a dose of 100 mg/kg (no. of animals treated /protected); activity value is 2/3; format: functional, Mus musculus
[38] = Time of peak anticonvulsant effect in CF1 mice; format: functional, Mus musculus; summary of the method: as §2
[39] = Oral dose producing neurotoxic effects in 50% of rats; format: ADME, organism-based; conditions: rat, in vivo
Summary of the method: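 Phase VI screen in male Sprague-Dawley rats dosed orally. MES protection and rotorod toxicity were scored as animals responding over animals tested at 0.25, 0.5, 1, 2 and 4 h.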

[40] = Antiepileptic activity in male CF1 mice 4 hr after administration measured in subcutaneous pentylenetetrazole (scMet) test at a dose of 100 mg/kg (no. of animals treated /protected); activity value is 0/1; format: functional, Mus musculus
[41] = Time of peak neurotoxic effect in CF1 mice; format: ADME; conditions: mouse, in vivo; summary of the method: as §1
Rattus norvegicus [42] = experiment: Dose reducing the seizure severity in rat cornea 0.5 hr after peroral administration.; format: functional; conditions: po
Summary of the method: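 Sprague-Dawley rats (85–95 g initial) were kindled with 4 s, 8 mA corneal stimulations (butacaine anesthesia) to 10 consecutive stage 5 seizures. After a vehicle shock and a 2-day shock-free period, test drug was given ip or po and a single shock applied at time of peak effect. Seizures were scored on a modified Racine 0–5 scale. ED50 is the dose reducing severity by 50% (Litchfield–Wilcoxon).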

[43] = Antiepileptic activity in male CF1 mice 30 min after administration measured in maximum electroshock seizure(MES) test at a dose of 300 mg/kg (no. of animals treated /protected); activity value is 0/1; format: functional, Mus musculus

CC1(C)CC(O)=C/C(=N\Cc2ccccc2)C1
Activity [1]: 0 | Activity [2]: 1 | TPE [3]: 0.25 | Activity [4]: 0 | Activity [5]: 0 | TPE [6]: 0.5 | Activity [7]: 1 | Activity [8]: 0 | Activity [9]: 0 | Activity [10]: 0 | Dose [11]: 20 mg/kg | Dose [12]: >100 mg/kg | selectivity ratio [13]: 2.8 | Activity [14]: 1 | TD50 [15]: 148 mg/kg | ED50 [16]: 211 mg/kg | ED50 [17]: 53 mg/kg | Activity [18]: 0 | Activity [19]: 0 | TPE [20]: 0.5 | Activity [21]: 1

CCC1(c2ccccc2)C(=O)NC(=O)NC1=O [PHENOBARBITAL]
TPE [3]: 1 | Dose [11]: 3 mg/kg | Average seizure score (Rattus norvegicus [22]): 1.7 | Reduction (Rattus norvegicus [23]): 70% | Reduction (Rattus norvegicus [24]): 68% | TD50 [15]: 92 mg/kg | Average seizure score (Rattus norvegicus [25]): 1.3 | Average seizure score (Rattus norvegicus [26]): 5 | ED50 [17]: 18 mg/kg | Average seizure score (Rattus norvegicus [27]): 2.7 | Reduction (Rattus norvegicus [28]): 74% | Reduction (Rattus norvegicus [29]): 47% | TPE [20]: 1 | Reduction (Rattus norvegicus [30]): 0%

CC1(C)CC(O)=C/C(=N\c2ccccc2)C1
Activity [1]: 0 | Activity [31]: 0 | Activity [32]: 0 | TD50 [33]: 233 mg/kg | Activity [5]: 0 | selectivity ratio [34]: 2.1 | Activity [8]: 0 | Activity [10]: 0 | Dose [12]: <=100 mg kg-1 | ED50 [35]: 109 mg/kg | Activity [36]: 0 | Activity [37]: 2 | Activity [14]: 1 | TPE [38]: 0.5 | TD50 [39]: > 250 mg/kg | Activity [18]: 0 | Activity [19]: 0 | Activity [40]: 0 | TPE [41]: 0.5

NC(=O)N1c2ccccc2C=Cc2ccccc21 [CARBAMAZEPINE]
ED50 [35]: 8.8 mg/kg | TPE [38]: 0.25 | TPE [41]: 0.25

O=C1NC(=O)C(c2ccccc2)(c2ccccc2)N1 [PHENYTOIN]
ED50 (Rattus norvegicus [42]): > 100 mg/kg | TPE [38]: 2 | TD50 [39]: > 3000 mg/kg | TPE [41]: 2

CC1CC(NCCc2ccccc2)=CC(=O)C1C(=O)NCCc1ccccc1 (stereo not drawn)
Activity [1]: 0 | Activity [10]: 0 | Dose [12]: >100 mg/kg | Activity [43]: 0 | Activity [36]: 0 | Activity [19]: 0 | Activity [21]: 1
